Laboratory results taken from PubChem BioAssay.
Activity calls are given as the source filed them.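 The calls were made as follows, unless noted: active = GFP response above 150% of the DMSO level; inconclusive = fewer than 70 events counted for a yeast strain; inactive = the rest.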

Assays:
[1] = hit retest on RPL19A-GFP reporter strain – cell-based, S. cerevisiae, flow cytometry, cherry picks, mother/daughter gates, confirmation (AID 2270;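 active = GFP response below 50% of the DMSO control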); settings: 3 h, at 10 µM, stronger effect = lower value, 100 = same GFP as DMSO wells
[2] = yeast TOR pathway reporter LAP4-GFP change – cell-based, cherry picks, flow cytometry, mother/daughter gates, confirmation (AID 2271;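 active = GFP response above 150% of the DMSO control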;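 also: ratio of sample to DMSO plate mean so 100% equals DMSO level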); settings: S. cerevisiae LAP4-GFP strain, 3 h, at 10 µM, stronger effect = higher value, 100 means same as DMSO control
Outline: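 System: GFP-fusion yeast strain; Incubation: compound exposure 3 h at 30 °C, end-over-end rotation; Measured by: GFP by flow cytometry; Read-out: median GFP fluorescence as percent of plate-mean DMSO wells; Medium: synthetic complete (SC) yeast growth medium; Compound: single test-compound dose, 10 µM final; Benchmarks: DMSO-only negative wells, rapamycin 400 ng/mL positive wells.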

[3] = TOR pathway reporter MEP2-GFP, retest of hits – S. cerevisiae, flow cytometry GFP, cherry picks, confirmation (AID 2272;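 active = GFP response above 150% of the DMSO control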;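 also: ratio of well signal to plate DMSO mean so 100% equals DMSO level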); settings: S. cerevisiae MEP2-GFP strain, 3 h, at 10 µM, stronger effect = higher value
[4] = yeast AGP1-GFP fluorescence change, single-dose – cell-based, flow cytometry, S. cerevisiae, cherry picks, confirmation (AID 2273);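 also: median GFP channel fluorescence over the whole cell population gate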; settings: S. cerevisiae AGP1-GFP strain, 3 h, at 10 µM
[5] = TOR pathway CIT2 reporter hit retest – S. cerevisiae, GFP fusion, cherry picks, mother/daughter gates, confirmation (AID 2274); settings: S. cerevisiae CIT2-GFP strain, flow cytometry, 3 h, at 10 µM, stronger effect = higher value
[6] = measured here: daughter cell gate
[7] = measured here: mother cell gate
[8] = measured here: daughter cell gate response
[9] = measured here: mother cell gate response

SMILES | GFP response vs DMSO [1] | GFP response vs DMSO [1, 6] [%] | GFP response vs DMSO [1, 7] [%] | GFP response relative to DMSO [2] | GFP response relative to DMSO [2, 8] [%] | GFP response relative to DMSO [2, 9] [%] | GFP response vs DMSO [3] | GFP response, % of DMSO [4] | GFP response, % of DMSO [5] | GFP response, % of DMSO [5, 6] [%] | GFP response, % of DMSO [5, 7] [%]
COCCN1C2=C(COC(C)(C)C2)C(=S)NC1c1ccccc1 (stereo not drawn) | 98% (inactive) | 98.9 | 99 | 94.1% (inactive) | 96 | 94 | 107% (inactive) | 99.1% (inactive) | 107% (inactive) | 108 | 108
CCc1nnc(NC(=O)c2ccc(S(=O)(=O)N(CC(C)C)CC(C)C)cc2)o1 | 101% (inactive) | 97.6 | 102 | 98.2% (inactive) | 97.5 | 97.3 | 101% (inactive) | 100% (inactive) | 102% (inactive) | 103 | 101
CC(NC(=O)C1CCC(CNS(=O)(=O)c2ccccc2)CC1)c1ccccc1 (stereo not drawn) | 101% (inactive) | 102 | 101 | 100% (inactive) | 102 | 99.5 | 104% (inactive) | 107% (inactive) | 99.3% (inactive) | 100 | 96.8
CCOC(=O)C1=C(c2ccccc2)NC(=S)NC1c1cc([N+](=O)[O-])ccc1OC (stereo not drawn) | 94% (inactive) | 92.6 | 96.4 | 97.9% (inactive) | 97.6 | 97.2 | 96.2% (inactive) | 95.2% (inactive) | 99.7% (inactive) | 101 | 99.7
Cc1cc(C=C2C(=O)c3ccccc3C2=O)c(C)n1-c1cccc(C(=O)O)c1 | 100% (inactive) | 101 | 101 | 96.1% (inactive) | 98.2 | 95.1 | 101% (inactive) | 100% (inactive) | 112% (inactive) | 110 | 113
CNc1nc(-c2ccccc2)cc(C(F)(F)F)c1C#N | 97.4% (inactive) | 95.3 | 92.9 | 96.2% (inactive) | 95.6 | 93.1 | 104% (inactive) | 102% (inactive) | 102% (inactive) | 99.7 | 98.7
CCOc1cc(C(=O)N2CCN(c3ccc(C(C)=O)cc3)CC2)cc(OCC)c1OCC | 91.8% (inactive) | 91.2 | 89.8 | 126% (inactive) | 110 | 125 | 109% (inactive) | 104% (inactive) | 106% (inactive) | 105 | 105
O=C(Nc1ccccc1C(=O)O)c1ccccc1 | 100% (inactive) | 99.8 | 101 | 100% (inactive) | 102 | 97.5 | 102% (inactive) | 98.9% (inactive) | 99.3% (inactive) | 102 | 98
CCN(Cc1ccccc1)S(=O)(=O)c1ccc(C(=O)Nc2nnc(-c3ccccc3OC)o2)cc1 | 98.4% (inactive) | 98.6 | 98.4 | 94.1% (inactive) | 92.8 | 94 | 102% (inactive) | 96.4% (inactive) | 98.3% (inactive) | 97.2 | 99.7
O=C(CNC(=O)c1ccncc1)N/N=C/c1cccc([N+](=O)[O-])c1 | 99.2% (inactive) | 98.6 | 99.4 | 97.9% (inactive) | 97.6 | 98.3 | 105% (inactive) | 94.7% (inactive) | 99.7% (inactive) | 101 | 99.7
Cc1c(C)c2ccc(OCC(=O)NCCCn3ccnc3)cc2oc1=O | 97.8% (inactive) | 97.4 | 98.5 | 96.7% (inactive) | 96 | 96.1 | 105% (inactive) | 97.6% (inactive) | 101% (inactive) | 101 | 101
N#C/C(=C\c1ccc(N2CCOCC2)o1)c1ccccc1 | 98.2% (inactive) | 97.3 | 98.5 | 102% (inactive) | 102 | 103 | 104% (inactive) | 93.8% (inactive) | 104% (inactive) | 104 | 103
O=[N+]([O-])c1cc(CN2CCN(c3cccc(C(F)(F)F)c3)CC2)c2cccnc2c1O | 112% (inactive) | 96.4 | 104 | 234% (active) | 229 | 216 | 145% (inactive) | 116% (inactive) | 138% (inactive) | 117 | 131
COc1ccc(-c2csc(Nc3ncccc3C)n2)cc1 | 95.6% (inactive) | 92.1 | 95.3 | 107% (inactive) | 104 | 109 | 98.3% (inactive) | 88.6% (inactive) | 103% (inactive) | 105 | 99.7
COc1cc(NC(C)=O)ccc1NC(=O)c1cc2ccccc2o1 | 99% (inactive) | 97.8 | 98.2 | 95% (inactive) | 97.2 | 96.2 | 100% (inactive) | 102% (inactive) | 100% (inactive) | 98.1 | 101
N#C/C(=C\c1cccc(Oc2ccccc2)c1)C(=O)N1CCOCC1 | 97.8% (inactive) | 97.8 | 95.1 | 137% (inactive) | 128 | 141 | 98.8% (inactive) | 104% (inactive) | 90.9% (inactive) | 90.5 | 87.8
Cc1cc(Cl)ccc1N1C(=O)CC(SCCC(=O)O)C1=O (stereo not drawn) | 96.4% (inactive) | 97.6 | 95.3 | 103% (inactive) | 102 | 105 | 102% (inactive) | 97.8% (inactive) | 103% (inactive) | 103 | 101

SMILES | GFP response vs DMSO [1] | GFP response vs DMSO [1, 6] [%] | GFP response vs DMSO [1, 7] [%] | GFP response relative to DMSO [2] | GFP response relative to DMSO [2, 8] [%] | GFP response relative to DMSO [2, 9] [%] | GFP response vs DMSO [3] | GFP response, % of DMSO [4] | GFP response, % of DMSO [5] | GFP response, % of DMSO [5, 6] [%] | GFP response, % of DMSO [5, 7] [%]
COc1ccc(N2CCN(C(=O)c3ccc(Br)cc3)CC2)c([N+](=O)[O-])c1 | 114% (inactive) | 80.2 | 102 | 208% (active) | 131 | 192 | 132% (inactive) | 153% (active) | 105% (inactive) | 82.5 | 90.8
O=C(CSc1cccc[n+]1[O-])CSc1cccc[n+]1[O-] | 97.8% (inactive) | 101 | 95 | 119% (inactive) | 116 | 120 | 103% (inactive) | 103% (inactive) | 97.2% (inactive) | 101 | 98.2
O=C(O)c1cccc(S(=O)(=O)N2Cc3ccccc3C2)c1 | 96.9% (inactive) | 97.3 | 95.9 | 106% (inactive) | 101 | 108 | 101% (inactive) | 104% (inactive) | 100% (inactive) | 99.3 | 100
Cc1cccc(NC(c2ccc(C)s2)c2ccc3ccc(C)nc3c2O)n1 (stereo not drawn) | 108% (inactive) | 120 | 98.6 | 140% (inactive) | 141 | 134 | 114% (inactive) | 94.9% (inactive) | 109% (inactive) | 121 | 94.4
COc1ccc(C2CC(c3c(-c4ccccc4)c4cc(Cl)ccc4[nH]c3=O)=NN2S(C)(=O)=O)cc1OC (stereo not drawn) | 99.6% (inactive) | 101 | 98.5 | 91.5% (inactive) | 92.8 | 89.7 | 96.2% (inactive) | 98.3% (inactive) | 99.7% (inactive) | 99.1 | 98.5
N#CC(C(=O)NCc1ccccc1)c1nc2ccccc2nc1N1CCCC1 (stereo not drawn) | 103% (inactive) | 102 | 104 | 114% (inactive) | 108 | 117 | 117% (inactive) | 99.6% (inactive) | 111% (inactive) | 108 | 109
Cc1ccc(NC(=S)c2nc3ccccc3[nH]2)cc1 | 101% (inactive) | 99.6 | 99.3 | 125% (inactive) | 120 | 128 | 109% (inactive) | 88.3% (inactive) | 102% (inactive) | 103 | 99.3
O=C(O)Cc1csc(-c2cccc(Oc3ccccc3)c2)n1 | 100% (inactive) | 97.8 | 101 | 105% (inactive) | 98.7 | 106 | 100% (inactive) | 95.4% (inactive) | 93.9% (inactive) | 93.2 | 93.4
COC(=O)c1ccc2nc(Nc3nc4ccc(F)cc4s3)sc2c1 | 101% (inactive) | 101 | 102 | 81.8% (inactive) | 84.8 | 86 | 97.8% (inactive) | 97% (inactive) | 108% (inactive) | 105 | 109
CCC(=O)Nc1cccc(C(=O)/C=C/c2cc(Br)ccc2OC)c1 | 98.8% (inactive) | 99.2 | 97.7 | 103% (inactive) | 98.7 | 110 | 104% (inactive) | 97.2% (inactive) | 93.9% (inactive) | 94.8 | 91.2
Cn1c(N2CCCC2)nc2c1c(=O)n(Cc1ccc(Cl)cc1)c(=O)n2C | 91.8% (inactive) | 84.5 | 87.5 | 126% (inactive) | 109 | 121 | 94.7% (inactive) | 98.4% (inactive) | 81.4% (inactive) | 77.5 | 76
Cc1ccc(C(C[N+](=O)[O-])Sc2ccc(N)cc2)cc1 (stereo not drawn) | 95.6% (inactive) | 98.4 | 94.8 | 135% (inactive) | 133 | 140 | 109% (inactive) | 89.6% (inactive) | 98.3% (inactive) | 103 | 95
Nc1nc(SCC(=O)Nc2cc(C(F)(F)F)ccc2N2CCOCC2)n[nH]1 | 99% (inactive) | 99.9 | 97.9 | 101% (inactive) | 101 | 98.3 | 105% (inactive) | 101% (inactive) | 99.7% (inactive) | 99.1 | 98.5
CCc1ccc(C(=O)COC(=O)c2n[nH]c3ccccc23)cc1 | 95.8% (inactive) | 97.3 | 94 | 102% (inactive) | 101 | 104 | 101% (inactive) | 101% (inactive) | 101% (inactive) | 97.6 | 102
CCNC(=O)/C(C#N)=C/c1c(N2CCN(Cc3ccc4c(c3)OCO4)CC2)nc2c(C)cccn2c1=O | 101% (inactive) | 99.2 | 103 | 99.8% (inactive) | 97.2 | 101 | 102% (inactive) | 100% (inactive) | 104% (inactive) | 101 | 104
COc1ccc(N2C(=O)c3cccc4cccc(c34)C2=O)nn1 | 98% (inactive) | 97.3 | 98.7 | 89% (inactive) | 91 | 91.1 | 97.8% (inactive) | 98% (inactive) | 92.6% (inactive) | 93.2 | 91.2
